This is an account of results in ChEMBL document CHEMBL1138456 (J Med Chem, 2009).

Data set [1] can be described thus: Stability assessed as half life at pH 8.0 in presence of calf intestine alkaline phosphatase. In kind it is ADME, tissue-based. To be noted: cattle. A digest of the protocol: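 Prodrug in 50 mM sodium phosphate pH 7.4 was incubated with calf intestinal alkaline phosphatase (0.000125 units/µL) in 10 mM Tris pH 8.0 at 37 °C for 30 min. Reactions were quenched with NaCl and MeOH/acetonitrile, held on ice for 30 min and centrifuged. Dephosphorylation half-life is in minutes.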

Data set [2] in a line: Aqueous solubility in water by shake flask method. The data set is classed as physicochemical. A digest of the protocol: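 Solubility: about 5 mg solid per 1 mL deionized water, unbuffered, in triplicate. Samples were vortexed, sonicated and protected from light, then tumbled at 25 °C for 1 day. They were centrifuged, filtered and diluted, and analyzed by HPLC with UV detection at 215 nm.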

Data set [3] in a line: Chemical stability assessed as half life at pH 2 by HPLC. The data set is classed as physicochemical. To be noted: buffer.
Data set [4] in a line: AUC in po dosed Beagle dog at dose molar equivalent to 5 mg/kg RTV coadministered with LPV-OMP dosed as 5% dextrose containing solution. Also on record: dose 5 mg/kg, route oral. The data set is classed as ADME, organism-based, Canis lupus familiaris. The following applies: plasma. In outline: (§1)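 Male and female beagle dogs (8-12 kg, n = 3) were dosed orally at 5 mg equiv/kg of parent. Parents were dissolved in 5% dextrose with 20% ethanol, 30% propylene glycol and 2 equiv methanesulfonic acid. Prodrugs were dissolved in 5% dextrose. Plasma was measured by reversed-phase HPLC with an internal standard. Cmax is in µg/mL and AUC in µg·h/mL.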

Data set [5] can be described thus: AUC in po dosed Beagle dog at dose molar equivalent to 5 mg/kg RTV coadministered with LPV dosed as 5% dextrose containing solution. The data set is classed as ADME, organism-based, Canis lupus familiaris. More on the design: dose 5 mg/kg, route oral. To be noted: plasma. In outline: as §1
A short description of data set [6]: Cmax in po dosed Beagle dog at dose molar equivalent to 5 mg/kg RTV coadministered with LPV-OMP dosed as 5% dextrose containing solution. More on the design: dose 5 mg/kg, route oral. In kind it is ADME, organism-based, Canis lupus familiaris. To be noted: in vivo. A digest of the protocol:
as §1

The nature of data set [7]: Cmax in po dosed Beagle dog at dose molar equivalent to 5 mg/kg RTV coadministered with LPV dosed as 5% dextrose containing solution. The following applies: in vivo. Also on record: dose 5 mg/kg, route oral. The data set is classed as ADME, organism-based, Canis lupus familiaris. A digest of the protocol:
as §1

In a further data set the test system is Rattus norvegicus. Kind of data set: AUC in Sprague-Dawley rat plasma at 5 mg/kg, po. In kind it is ADME, organism-based. More on the design: dose 5 mg/kg, route oral. The following applies: in vivo. In outline:
(§2)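 Male Sprague-Dawley-derived rats (0.25-0.35 kg, n = 3) were given oral gavage doses equivalent to 5 mg/kg parent (5 mg equiv/kg). Prodrugs were given in 5% dextrose in water. Parents were given in ethanol/propylene glycol formulation. For LPV species, a 5 mg/kg RTV gavage dose was given first. Plasma was analyzed by reversed-phase HPLC with an internal standard. Cmax is in µg/mL and AUC in µg·h/mL.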

Data set [8] in a line: AUC in Sprague-Dawley rat plasma at 5 mg/kg, po coadministered with RTV. More on the design: dose 5 mg/kg, route oral. The data set is classed as ADME, organism-based. In outline:
as §2

Data set [9] is described as follows: Cmax in Sprague-Dawley rat plasma at 5 mg/kg, po coadministered with RTV. The data set is classed as ADME, organism-based. Also on record: dose 5 mg/kg, route oral. A digest of the protocol:
as §2

Data set [10] is described as follows: Half life in rat at 5 mg/kg, iv. The data set is classed as ADME, organism-based. Also on record: dose 5 mg/kg, route intravenous. To be noted: in vivo.
A short description of data set [11]: Clearance in rat at 5 mg/kg, iv. The data set is classed as ADME, organism-based. Also on record: dose 5 mg/kg, route intravenous. To be noted: in vivo.
Data set [12] is described as follows: Chemical stability assessed as half life at pH 5 by HPLC. In kind it is physicochemical. The following applies: buffer.
A short description of data set [13]: Chemical stability assessed as half life at pH 9 by HPLC. In kind it is physicochemical. To be noted: buffer.
Data set [14] can be described thus: Chemical stability assessed as half life at pH 7.4 by HPLC. In kind it is physicochemical. To be noted: buffer.

In brackets after ≈: the same amount, converted by molar mass.

As for `Cc1cccc(C)c1OCC(=O)N[C@@H](Cc1ccccc1)[C@H](C[C@H](Cc1ccccc1)NC(=O)[C@H](C(C)C)N1CCCNC1=O)OCOP(=O)([O-])[O-].[Na+].[Na+]`, the half-life in data set [1] is 13.9 min; in [3], 468 min. The same compound displayed a thermodynamic solubility in data set [2] greater than 5000 µg/mL.

On to `CC(C)c1nc(CN(C)C(=O)N[C@H](C(=O)N[C@@H](Cc2ccccc2)C[C@H](O)[C@H](Cc2ccccc2)NC(=O)OCc2cncs2)C(C)C)cs1` [RITONAVIR], for which the AUC in data set [4] is 4430 ng·h/mL; in data set [5], 2190 ng·h/mL; with Rattus norvegicus it was 3530 ng·h/mL. Moreover, the Cmax in data set [6] worked out at 2130 ng/mL; in [7], 1320 ng/mL.

On to `CCCC(O[C@@H](C[C@H](Cc1ccccc1)NC(=O)[C@@H](NC(=O)N(C)Cc1csc(C(C)C)n1)C(C)C)[C@H](Cc1ccccc1)NC(=O)OCc1cncs1)OP(=O)([O-])[O-].[Na+].[Na+]` (stereo not given in full), for which the half-life in data set [1] is 31.7 min.

As for `Cc1cccc(C)c1OCC(=O)N[C@@H](Cc1ccccc1)[C@@H](O)C[C@H](Cc1ccccc1)NC(=O)[C@H](C(C)C)N1CCCNC1=O` [LOPINAVIR], the AUC in [8] amounted to 9280 ng·h/mL. Besides, in data set [9], the Cmax amounted to 1550 ng/mL. The same compound showed a solubility (thermodynamic) in data set [2] of 7 µg/mL (≈ 11.1 µM).

As for `CC(C)c1nc(CN(C)C(=O)N[C@H](C(=O)N[C@@H](Cc2ccccc2)C[C@H](OP(=O)([O-])[O-])[C@H](Cc2ccccc2)NC(=O)OCc2cncs2)C(C)C)cs1.[Na+].[Na+]`, the half-life in [10] was 13.8 min. The clearance in data set [11] was 43 mL/min/kg.

For `Cc1cccc(C)c1OCC(=O)N[C@@H](Cc1ccccc1)[C@H](C[C@H](Cc1ccccc1)NC(=O)[C@H](C(C)C)N1CCCNC1=O)OC(C)OP(=O)([O-])[O-].[Na+].[Na+]` (stereo not given in full), the half-life is 133 min in data set [12]; 20.4 min in data set [1]; greater than 100 days in [13]; 19 days in [14]; less than 15 min in [3]. The compound further returned a solubility (thermodynamic) in data set [2] greater than 5000 µg/mL.

Turning to `CC(O[C@@H](C[C@H](Cc1ccccc1)NC(=O)[C@@H](NC(=O)N(C)Cc1csc(C(C)C)n1)C(C)C)[C@H](Cc1ccccc1)NC(=O)OCc1cncs1)OP(=O)([O-])[O-].[Na+].[Na+]` (stereo not given in full), the half-life in data set [12] is 76 min; in [1], 14.8 min; in data set [13] it was greater than 100 days; in data set [14] it was 12 days; in [3], less than 15 min. Besides, in [2], the solubility (thermodynamic) was greater than 5000 µg/mL.

Regarding `CC(C)c1nc(CN(C)C(=O)N[C@H](C(=O)N[C@@H](Cc2ccccc2)C[C@H](OC(OP(=O)([O-])[O-])C(C)C)[C@H](Cc2ccccc2)NC(=O)OCc2cncs2)C(C)C)cs1.[Na+].[Na+]` (stereo not given in full), in [1], the half-life was greater than 30 min.

`CC(C)c1nc(CN(C)C(=O)N[C@H](C(=O)N[C@@H](Cc2ccccc2)C[C@H](OCOP(=O)([O-])[O-])[C@H](Cc2ccccc2)NC(=O)OCc2cncs2)C(C)C)cs1.[Na+].[Na+]`: the results for the half-life in data set [1] and in data set [3] were 7 min and 516 min, respectively. In data set [2], this compound had a solubility (thermodynamic) greater than 5000 µg/mL.

Usually half-life stands for the time needed for the level to fall by half in the phase considered. The term thermodynamic solubility denotes solubility found after equilibrating the solid with the medium. Usually AUC stands for the area under the concentration-time curve, a measure of exposure. By Cmax is commonly meant the peak of the concentration-time curve. The clearance is a measure of how efficiently the substance is removed, as volume per time.
